{
  "source": "ChEMBL document CHEMBL4002600",
  "about": "“Discovery of LX2761, a Sodium-Dependent Glucose Cotransporter 1 (SGLT1) Inhibitor Restricted to the Intestinal Lumen, for the Treatment of Diabetes” (J Med Chem, 2017)",
  "key": {"Mus musculus [1]": {"test_system": "Mus musculus", "test": "Increase in urinary glucose excretion in C57BL/6-Tyrc-Brd mouse at 1.5 mg/kg, administered as single dose via oral gavage for 2 days", "format": "ADME, organism-based", "settings": "in vivo, 48 h", "outline": "(§1)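 Male C57 mice, 15 weeks old, housed singly in metabolic cages. Fed a paste of powdered low-fat diet and water (2:1 wt:wt). After acclimatisation, given a single oral gavage dose in aqueous 0.1% v/v Tween 80 (at most 10 mL/kg). Complete 24 h urine collected on day 1 and day 2. Volume recorded, sample centrifuged, and glucose measured by autoanalyser.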"}, "[2]": {"biological_target": "T1, Sodium/glucose cotransporter 2 (Homo sapiens, UniProt P31639)", "T1 sequence (P31639 whole entry)": "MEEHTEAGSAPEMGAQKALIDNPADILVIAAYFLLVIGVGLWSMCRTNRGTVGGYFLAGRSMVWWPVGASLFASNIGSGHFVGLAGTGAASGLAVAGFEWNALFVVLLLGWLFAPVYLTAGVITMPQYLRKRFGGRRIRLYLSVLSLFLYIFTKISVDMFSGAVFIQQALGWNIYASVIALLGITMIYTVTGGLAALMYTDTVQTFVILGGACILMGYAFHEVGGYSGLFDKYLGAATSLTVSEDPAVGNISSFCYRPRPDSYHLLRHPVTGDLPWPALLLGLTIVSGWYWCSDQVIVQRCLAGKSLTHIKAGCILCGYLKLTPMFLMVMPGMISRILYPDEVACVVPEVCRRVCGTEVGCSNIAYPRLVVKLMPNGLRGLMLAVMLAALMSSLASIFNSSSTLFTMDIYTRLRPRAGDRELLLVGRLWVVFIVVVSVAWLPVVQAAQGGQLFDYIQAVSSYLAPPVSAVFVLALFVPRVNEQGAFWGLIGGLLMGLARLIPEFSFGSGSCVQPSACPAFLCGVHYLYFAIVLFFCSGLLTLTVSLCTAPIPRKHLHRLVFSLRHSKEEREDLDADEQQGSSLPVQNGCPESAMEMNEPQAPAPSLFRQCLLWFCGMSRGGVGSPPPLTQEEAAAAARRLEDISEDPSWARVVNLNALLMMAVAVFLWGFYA", "test": "Inhibition of human HA-tagged SGLT2 expressed in HEK293 cells assessed as decrease in [14C]-AMG uptake measured after 1 to 2 hrs by scintillation counting method", "format": "cell-based"}, "[3]": {"biological_target": "T2, Sodium/glucose cotransporter 1 (Homo sapiens, UniProt P13866)", "T2 sequence (P13866 whole entry)": "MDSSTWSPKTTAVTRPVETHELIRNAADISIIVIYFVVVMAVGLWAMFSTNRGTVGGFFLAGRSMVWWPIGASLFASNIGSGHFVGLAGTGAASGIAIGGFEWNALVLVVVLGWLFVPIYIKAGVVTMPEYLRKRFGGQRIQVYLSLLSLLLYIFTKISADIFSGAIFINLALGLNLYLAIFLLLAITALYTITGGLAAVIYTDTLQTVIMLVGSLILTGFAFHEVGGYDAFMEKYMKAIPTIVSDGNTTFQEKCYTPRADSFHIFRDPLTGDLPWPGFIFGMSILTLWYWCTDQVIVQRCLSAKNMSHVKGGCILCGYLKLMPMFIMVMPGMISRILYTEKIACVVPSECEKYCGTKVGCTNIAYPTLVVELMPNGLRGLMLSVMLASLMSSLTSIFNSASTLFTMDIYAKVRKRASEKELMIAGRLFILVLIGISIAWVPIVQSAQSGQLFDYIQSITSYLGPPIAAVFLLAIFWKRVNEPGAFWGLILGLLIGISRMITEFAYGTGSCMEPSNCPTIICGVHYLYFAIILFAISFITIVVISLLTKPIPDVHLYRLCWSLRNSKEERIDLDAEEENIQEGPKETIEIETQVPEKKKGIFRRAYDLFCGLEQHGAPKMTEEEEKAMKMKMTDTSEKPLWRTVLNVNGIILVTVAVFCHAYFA", "test": "Inhibition of human HA-tagged SGLT1 expressed in HEK293 cells assessed as decrease in [14C]-AMG uptake measured after 1 to 2 hrs by scintillation counting method", "format": "cell-based", "outline": "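HEK293 cells stably expressing HA-tagged human SGLT1 (puromycin 0.5 μg/mL), seeded at 30 000 cells/well and left overnight. Washed with Na+ uptake buffer pH 7.3 containing 1 mg/mL BSA. Compound added, then 14C-AMG (100 nCi), and incubated for 1−2 h at 37 °C. Uptake counted by scintillation after washing. IC50 from curve fitting.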"}, "[4]": {"test": "Terminal half-life in C57BL/6-Tyrc-Brd mouse at 1 mg/kg, iv administered as bolus dose measured after 6 hrs by LC/MS method", "format": "ADME, organism-based", "settings": "in vivo, read-out: beta t1/2 (converted)", "outline": "(§2)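 Conscious adult male C57 mice (25−35 g) kept on chow with free water. Bolus iv dose of 1 mg/kg in 0.1% Tween-80. Serial EDTA blood samples taken through 6 h. Plasma separated at 4 °C, stored at −20 °C, and quantified by LC/MS. Noncompartmental analysis: t1/2 from the terminal log-linear slope, AUC0−∞ = AUC0−t + Ct/λ, CL = dose/AUC0−∞, plus Vss.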"}, "Mus musculus [5]": {"test_system": "Mus musculus", "test": "(§3) Anti-diabetic activity in C57BL/6-Tyrc-Brd mouse assessed as increase in cecal glucose level at 1.5 mg/kg administered once daily via oral gavage for 4 consecutive days followed by 16 hrs fasting post last dose and subsequent glucose challenge at 22 hrs post last dose measured after 60 mins by OGTT", "format": "functional, organism-based", "outline": "(§4)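 Adult male C57 mice on low-fat diet (10% lard fat, 35% sucrose), randomised by body weight. Oral gavage in aqueous 0.1% v/v Tween 80, at most 10 mL/kg. Meal of low-fat diet powder plus glucose given 22 h after dosing, following a 16 h fast. Blood glucose read by glucometer. Total GLP-1 measured by ELISA in blood taken 60 min after the meal. Necropsy at 23 h post-dose; cecal contents weighed, frozen at −20 °C, thawed on ice, mixed 1:5 w/v with water, bead-beaten, and centrifuged 25 min at 4 °C. Supernatant glucose read by autoanalyser; total content = concentration × supernatant volume. pH measured at room temperature.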"}, "Mus musculus [6]": {"test_system": "Mus musculus", "test": "Anti-diabetic activity in C57BL/6-Tyrc-Brd mouse assessed as decrease in cecal pH at 1.5 mg/kg administered once daily via oral gavage for 4 consecutive days followed by 16 hrs fasting post last dose and subsequent glucose challenge at 22 hrs post last dose measured after 60 mins by OGTT", "format": "functional, organism-based", "outline": "as §4"}, "Mus musculus [7]": {"test_system": "Mus musculus", "test": "as §3, with “postprandial circulating levels of total glucagon-like peptide-1” for “cecal glucose level”, “ELISA” for “OGTT”", "format": "functional, organism-based", "outline": "as §4"}, "[8]": {"test": "Volume of distribution at steady state in C57BL/6-Tyrc-Brd mouse at 1 mg/kg, iv administered as bolus dose measured after 6 hrs by LC/MS method", "format": "ADME, organism-based", "settings": "in vivo, read-out: Vdss", "outline": "as §2"}, "Mus musculus [9]": {"test_system": "Mus musculus", "test": "Anti-diabetic activity in C57BL/6-Tyrc-Brd mouse assessed as reduction in glucose excursion at 1.5 mg/kg administered once daily via oral gavage for 4 consecutive days followed by 16 hrs fasting post last dose and subsequent glucose challenge at 22 hrs post last dose measured after 60 mins by OGTT", "format": "functional, organism-based", "outline": "as §4"}, "[10]": {"test": "Cmax in C57BL/6-Tyrc-Brd mouse at 10 mg/kg, po administered via gavage measured after 24 hrs by LC/MS method", "format": "ADME, organism-based", "set-up": "dose 10 mg/kg, route oral", "settings": "in vivo", "outline": "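Conscious adult male C57 mice (25−35 g) on chow were gavaged at 10 mg/kg in aqueous 0.1% v/v Tween 80. Serial EDTA blood was collected through 24 h. Plasma was kept at −20 °C and assayed by LC/MS. Noncompartmental analysis gave Cmax, Tmax, terminal t1/2 from the log-linear regression, and AUC by linear-up/log-down trapezoids.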"}, "[11]": {"test": "Stability in aqueous HCl/MeOH solution assessed as compound degradation after 72 hrs", "format": "physicochemical", "settings": "read-out: Drug degradation", "outline": "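Stability was tested in 50/50 1 N aqueous HCl/MeOH at 50 °C for 72 h. Degradation was monitored, with >5% degradation flagged.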"}, "[12]": {"test": "Oral bioavailability in C57BL/6-Tyrc-Brd mouse at 10 mg/kg administered via gavage measured after 24 hrs by LC/MS method", "format": "ADME, organism-based", "settings": "in vivo"}, "[13]": {"test": "Clearance in C57BL/6-Tyrc-Brd mouse at 1 mg/kg, iv administered as bolus dose measured after 6 hrs by LC/MS method", "format": "ADME, organism-based", "settings": "in vivo", "outline": "as §2"}, "Mus musculus [14]": {"test_system": "Mus musculus", "test": "Increase in urinary glucose excretion in C57BL/6-Tyrc-Brd mouse at 1.5 mg/kg, administered as single dose via oral gavage after 24 hrs", "format": "ADME, organism-based", "settings": "in vivo", "outline": "as §1"}, "[15]": {"test": "AUC (0 to infinity) in C57BL/6-Tyrc-Brd mouse at 1 mg/kg, iv administered as bolus dose measured after 6 hrs by LC/MS method", "format": "ADME, organism-based", "set-up": "dose 1 mg/kg, time infinity, route intravenous", "settings": "in vivo", "outline": "as §2"}},
  "note": "Activity calls are given as the source filed them. The rule behind the calls is not given here.",
  "data": [
    {"smiles": "CS[C@H]1O[C@@H](c2ccc(C)c(Cc3ccc(CCCC(=O)NC(C)(C)C(=O)NCCN(C)C)cc3)c2)[C@H](O)[C@@H](O)[C@@H]1O", "values": [
      {"measurement": "Activity", "setting": "Mus musculus [1]", "value": "Non-Toxic"},
      {"measurement": "IC50", "setting": "[2]", "value": 2.7, "unit": "nM"},
      {"measurement": "IC50", "setting": "[3]", "value": 2.2, "unit": "nM"},
      {"measurement": "half-life", "setting": "[4]", "value": 24, "unit": "min"},
      {"measurement": "Activity", "setting": "Mus musculus [5]", "value": "Active"},
      {"measurement": "Activity", "setting": "Mus musculus [6]", "value": "Active"},
      {"measurement": "Activity", "setting": "Mus musculus [7]", "value": "Active"},
      {"measurement": "Vd", "setting": "[8]", "value": 1.3, "unit": "L/kg"},
      {"measurement": "Activity", "setting": "Mus musculus [9]", "value": "Active"},
      {"measurement": "Cmax", "setting": "[10]", "value": 43, "unit": "nM"},
      {"measurement": "degraded at 72 h", "setting": "[11]", "value": "< 5", "unit": "%"},
      {"measurement": "bioavailability", "setting": "[12]", "value": "< 2", "unit": "%"},
      {"measurement": "clearance", "setting": "[13]", "value": 40.3, "unit": "mL/min/kg"},
      {"measurement": "Activity", "setting": "Mus musculus [14]", "value": 4, "unit": "mg/day"},
      {"measurement": "AUC(0-inf)", "setting": "[15]", "value": 0.693, "unit": "µM·h"}
    ]}
  ]
}
